From ChEMBL document CHEMBL4616631, “Design, synthesis and evaluation of phthalide alkyl tertiary amine derivatives as promising acetylcholinesterase inhibitors with high potency and selectivity against Alzheimer's disease” (Bioorg Med Chem, 2020)

How the values were obtained:
[1] = Antioxidant activity assessed as trolox equivalent of AAPH-induced radical scavenging activity at 5 uM preincubated for 15 mins followed by AAPH addition measured every min for 90 mins by ORAC-FL assay; format: functional
How it was run: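 ORAC-FL in 75 mM phosphate buffer, pH 7.4. Sample at 5 µM was preincubated with fluorescein (150 nM final) for 15 min at 37 °C, then AAPH was added (12 mM final). Fluorescence (ex 485/em 535 nm) was read every minute for 90 min. […] Triplicate, at least three independent assays.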

[2] = biological target: Butyrylcholinesterase (BuChE) (Rattus norvegicus, UniProt Q9JKC1); experiment: Inhibition of BuChE in rat serum at 50 uM using S-butylthiocholine iodide as substrate by Ellman's method relative to control; format: cell-free; conditions: probe S-butylthiocholine iodide
How it was run: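 Rat serum (25%) as BuChE source, S-butylthiocholine iodide 1 mM, DTNB 0.2%, in 0.1 mM phosphate buffer pH 7.4, 37 °C 15 min (modified Ellman); absorbance change at 405 nm. Three independent experiments, each in triplicate.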

[3] = biological target: Amyloid-beta precursor protein (Homo sapiens) (UniProt P05067); experiment: Inhibition of HFIP-pretreated self-induced amyloid beta (1 to 42) (unknown origin) aggregation at 25 uM measured after 24 hrs by ThT fluorescence assay relative to control
How it was run: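 Aβ1-42 was pretreated in HFIP for 24 h at room temperature, dried, and dissolved in DMSO to a 200 µM stock. Aβ (25 µM) was incubated with compound (25 µM) at 37 °C for 24 h. ThT was added at 5 µM in glycine-NaOH, pH 8.5. Fluorescence ex 446/em 490 nm, background-subtracted; inhibition = (1−IFi/IFc)×100. Triplicate.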

[4] = biological target: T1, Amine oxidase [flavin-containing] B (Homo sapiens, UniProt P27338); experiment: Inhibition of recombinant human MAO-B expressed in baculovirus infected BTI insect cells at 10 uM using kynuramine as substrate measured after 30 mins by fluorescence based assay relative to control; conditions: 0.5 h
T1 sequence (P27338 whole entry): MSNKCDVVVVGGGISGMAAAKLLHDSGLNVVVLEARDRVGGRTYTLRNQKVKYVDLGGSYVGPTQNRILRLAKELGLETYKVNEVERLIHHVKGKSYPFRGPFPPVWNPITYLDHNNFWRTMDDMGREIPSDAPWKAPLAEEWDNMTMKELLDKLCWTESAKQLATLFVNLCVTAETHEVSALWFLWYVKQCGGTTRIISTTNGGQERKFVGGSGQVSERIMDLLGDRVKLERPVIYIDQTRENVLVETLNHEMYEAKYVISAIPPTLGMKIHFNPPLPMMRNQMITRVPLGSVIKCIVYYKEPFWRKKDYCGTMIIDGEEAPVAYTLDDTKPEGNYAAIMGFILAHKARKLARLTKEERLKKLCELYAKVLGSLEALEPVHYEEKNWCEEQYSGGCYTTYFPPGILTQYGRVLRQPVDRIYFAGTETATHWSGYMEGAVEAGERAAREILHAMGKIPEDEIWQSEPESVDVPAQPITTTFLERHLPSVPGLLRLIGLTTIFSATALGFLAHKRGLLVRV
How it was run: (§1)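 Recombinant human MAO-A or MAO-B (7.5 µg/mL) in 100 mM potassium phosphate, pH 7.4, with 20.2 mM KCl and DMSO below 4%. Kynuramine was 45 µM for MAO-A and 30 µM for MAO-B. Incubation 30 min at 37 °C, stopped with NaOH and water, then centrifuged. Supernatant fluorescence ex 310/em 400 nm. Triplicate.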

Acetylcholinesterase = Acetylcholinesterase (Electrophorus electricus, UniProt O42275); experiment: Inhibition of Electrophorus electricus AChE using […] as substrate incubated for 15 mins by Ellman's method
[5] = biological target: T2, Amine oxidase [flavin-containing] A (Homo sapiens, UniProt P21397); experiment: Inhibition of recombinant human MAO-A expressed in baculovirus infected BTI insect cells at 10 uM using kynuramine as substrate measured after 30 mins by fluorescence based assay relative to control; conditions: 0.5 h; how it was run: as §1
T2 sequence (P21397 whole entry): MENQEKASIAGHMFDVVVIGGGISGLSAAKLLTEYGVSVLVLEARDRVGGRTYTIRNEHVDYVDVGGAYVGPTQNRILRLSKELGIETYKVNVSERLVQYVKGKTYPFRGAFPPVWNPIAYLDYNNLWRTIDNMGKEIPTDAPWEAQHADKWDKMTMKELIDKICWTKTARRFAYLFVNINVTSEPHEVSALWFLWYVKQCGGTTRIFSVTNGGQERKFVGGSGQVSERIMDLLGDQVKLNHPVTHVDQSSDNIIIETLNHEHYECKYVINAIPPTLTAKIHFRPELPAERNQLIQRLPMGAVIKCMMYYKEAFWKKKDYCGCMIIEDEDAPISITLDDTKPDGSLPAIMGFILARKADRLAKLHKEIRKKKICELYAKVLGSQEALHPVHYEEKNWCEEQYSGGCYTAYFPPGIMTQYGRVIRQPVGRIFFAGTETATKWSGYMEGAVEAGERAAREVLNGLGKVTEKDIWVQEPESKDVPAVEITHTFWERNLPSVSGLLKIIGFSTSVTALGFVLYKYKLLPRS

[6] = Permeability of the compound at 100 ug/ml measured after 18 hrs by PAMPA assay; format: ADME; conditions: read-out: permeability
How it was run: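 PAMPA-BBB. Filter coated with porcine brain lipid in dodecane. Compound (DMSO stock 5 mg/mL) was diluted to 100 µg/mL in PBS/EtOH (70:30) in the donor well, with PBS/EtOH in the acceptor. Left 18 h at 25 °C. Acceptor concentration read at ten wavelengths in four wells. Three independent runs, validated with 11 reference drugs.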

Butyrylcholinesterase (BuChE), sequence (Q9JKC1 whole entry): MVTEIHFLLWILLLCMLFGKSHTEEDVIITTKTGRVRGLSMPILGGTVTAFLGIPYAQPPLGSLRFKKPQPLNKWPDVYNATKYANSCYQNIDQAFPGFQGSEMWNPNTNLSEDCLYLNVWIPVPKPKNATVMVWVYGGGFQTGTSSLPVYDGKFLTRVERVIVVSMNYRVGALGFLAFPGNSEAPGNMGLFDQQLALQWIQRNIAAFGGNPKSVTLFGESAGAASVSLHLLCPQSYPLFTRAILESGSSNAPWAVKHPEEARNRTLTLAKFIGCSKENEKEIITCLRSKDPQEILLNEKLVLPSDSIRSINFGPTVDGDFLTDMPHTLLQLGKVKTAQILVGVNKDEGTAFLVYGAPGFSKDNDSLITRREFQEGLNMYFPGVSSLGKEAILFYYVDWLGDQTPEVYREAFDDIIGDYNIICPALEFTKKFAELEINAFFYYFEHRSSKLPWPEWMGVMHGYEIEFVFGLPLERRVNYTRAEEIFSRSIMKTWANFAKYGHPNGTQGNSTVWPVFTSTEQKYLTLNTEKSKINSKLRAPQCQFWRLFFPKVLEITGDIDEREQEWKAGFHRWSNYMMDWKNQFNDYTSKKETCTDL
Acetylcholinesterase, sequence (O42275 whole entry): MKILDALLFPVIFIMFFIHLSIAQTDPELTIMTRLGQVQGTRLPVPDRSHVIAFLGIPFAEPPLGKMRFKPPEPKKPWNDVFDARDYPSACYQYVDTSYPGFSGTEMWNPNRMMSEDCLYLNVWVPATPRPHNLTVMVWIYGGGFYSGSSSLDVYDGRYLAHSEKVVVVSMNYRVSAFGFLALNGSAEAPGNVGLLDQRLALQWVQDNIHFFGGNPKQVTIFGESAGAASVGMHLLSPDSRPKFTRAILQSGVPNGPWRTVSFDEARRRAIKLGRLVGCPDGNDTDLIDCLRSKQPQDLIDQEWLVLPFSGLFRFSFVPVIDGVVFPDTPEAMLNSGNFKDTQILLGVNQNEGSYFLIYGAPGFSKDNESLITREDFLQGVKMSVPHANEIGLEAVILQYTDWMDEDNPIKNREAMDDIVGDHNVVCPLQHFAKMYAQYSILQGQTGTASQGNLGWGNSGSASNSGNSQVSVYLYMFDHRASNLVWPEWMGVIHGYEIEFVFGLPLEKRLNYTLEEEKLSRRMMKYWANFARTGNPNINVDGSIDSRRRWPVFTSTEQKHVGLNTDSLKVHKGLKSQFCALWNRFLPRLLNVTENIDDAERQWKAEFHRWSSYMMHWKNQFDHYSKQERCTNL
Amyloid-beta precursor protein (Homo sapiens), sequence (P05067 whole entry): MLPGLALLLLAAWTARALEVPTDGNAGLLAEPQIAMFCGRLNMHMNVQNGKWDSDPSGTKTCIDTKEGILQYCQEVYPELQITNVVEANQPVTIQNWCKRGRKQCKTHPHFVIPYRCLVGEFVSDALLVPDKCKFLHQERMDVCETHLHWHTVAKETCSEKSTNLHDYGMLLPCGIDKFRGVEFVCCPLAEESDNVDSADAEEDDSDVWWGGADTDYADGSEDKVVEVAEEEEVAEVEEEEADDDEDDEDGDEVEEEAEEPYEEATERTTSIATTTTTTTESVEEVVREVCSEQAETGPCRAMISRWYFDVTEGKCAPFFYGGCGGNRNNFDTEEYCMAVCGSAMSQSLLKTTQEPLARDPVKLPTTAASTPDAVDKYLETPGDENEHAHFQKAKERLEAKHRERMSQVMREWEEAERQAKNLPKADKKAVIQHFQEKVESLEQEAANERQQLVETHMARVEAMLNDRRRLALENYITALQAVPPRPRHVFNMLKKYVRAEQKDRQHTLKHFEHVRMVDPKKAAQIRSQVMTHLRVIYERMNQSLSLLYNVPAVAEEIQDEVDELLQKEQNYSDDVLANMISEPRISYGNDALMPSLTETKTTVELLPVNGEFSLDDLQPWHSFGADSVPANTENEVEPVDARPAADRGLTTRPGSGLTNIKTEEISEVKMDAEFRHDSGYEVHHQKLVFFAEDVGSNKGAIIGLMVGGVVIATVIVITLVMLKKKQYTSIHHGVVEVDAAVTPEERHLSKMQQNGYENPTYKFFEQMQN

Row | SMILES | Activity [1] | inhibition at 50 µM [2] | inhibition [3] | inhibition at 10 µM [4] | IC50 (Acetylcholinesterase) | inhibition at 10 µM [5] | Papp at 18 h, 100 ug/ml [6]
1 | CCN(CCC/C=C1\OC(=O)c2cc(OC)c(OC)cc21)Cc1ccccc1OC | 0.94 µMequiv/µM | 18.7% | 23.8% | 12% | 1540 nM | 26.7% | –
2 | CCN(CCCCC1OC(=O)c2cc(OC)c(OC)cc21)Cc1ccc(N(C)C)cc1 (centres undefined) | 2.59 µMequiv/µM | 6.2% | < 5% | 9.47% | 24900 nM | 12.1% | –
3 | COc1cc2c(cc1OC)C(CCCCN(C)Cc1ccccc1)OC2=O (centres undefined) | 0.29 µMequiv/µM | 11.5% | 8.9% | 6.4% | 350 nM | 8% | –
4 | COc1cc2c(cc1OC)C(CCCCCCN(C)Cc1ccccc1)OC2=O (centres undefined) | 0.25 µMequiv/µM | 13.9% | 13% | 16.3% | 160 nM | 7.88% | 13.6 ×10⁻⁶ cm/s
5 | COc1ccccc1CN(C)CCC/C=C1\OC(=O)c2cc(OC)c(OC)cc21 | 0.44 µMequiv/µM | 16.8% | 15.1% | 10.3% | 1640 nM | 2.9% | –
6 | CCN(CCC/C=C1/OC(=O)c2cc(OC)c(OC)cc21)Cc1ccccc1 | 0.52 µMequiv/µM | 11% | 30.3% | 15.8% | 1400 nM | 12.6% | –
7 | COc1cc2c(cc1OC)/C(=C\CCCCCN(C)Cc1ccccc1)OC2=O | 0.43 µMequiv/µM | 17.6% | 12.4% | 5.66% | 4.84 nM | 22.3% | 10.3 ×10⁻⁶ cm/s
8 | COc1cc2c(cc1OC)/C(=C\CCCN(C)Cc1ccccc1)OC2=O | 0.49 µMequiv/µM | 27.3% | 8.6% | 1.09% | 640 nM | 17.9% | –
9 | CCN(CCC/C=C1\OC(=O)c2cc(OC)c(OC)cc21)Cc1ccccc1 | 0.36 µMequiv/µM | 17.3% | 17% | 13.8% | 360 nM | 10.4% | –
10 | CCN(CCCCC1OC(=O)c2cc(OC)c(OC)cc21)Cc1ccccc1OC (centres undefined) | 0.74 µMequiv/µM | 29.8% | 13.8% | 10.4% | 370 nM | 27.8% | –
11 | COc1cc2c(cc1OC)/C(=C/CCCN1CCCCC1)OC2=O | 0.28 µMequiv/µM | 21.9% | 4.9% | 32.3% | 4560 nM | 1.95% | –
12 | COc1cc2c(cc1OC)/C(=C/CCCN(C)Cc1ccccc1)OC2=O | 0.32 µMequiv/µM | 12.2% | 11.7% | 11.9% | 340 nM | 10.9% | –
13 | COc1cc2c(cc1OC)/C(=C\CCCN1CCCCC1)OC2=O | 0.32 µMequiv/µM | 26.9% | 11.3% | 38.8% | 440 nM | 1.52% | –
14 | COc1cc2c(cc1OC)C(CCCCN1CCCCC1)OC2=O (centres undefined) | 0.22 µMequiv/µM | 8.14% | < 5% | 34.7% | 15800 nM | 1.92% | –
15 | CCN(CCC/C=C1/OC(=O)c2cc(OC)c(OC)cc21)Cc1ccccc1N(C)C | 1.07 µMequiv/µM | 43.1% | 8.2% | 2.1% | 350 nM | 30% | –
16 | COc1ccccc1CN(C)CCC/C=C1/OC(=O)c2cc(OC)c(OC)cc21 | 0.38 µMequiv/µM | 21.9% | 19.1% | 9.44% | 410 nM | 4.9% | –
17 | CCN(CCCCC1OC(=O)c2cc(OC)c(OC)cc21)Cc1ccccc1N(C)C (centres undefined) | 0.43 µMequiv/µM | 44.8% | 15.3% | 15% | 260 nM | 17.8% | –
18 | CCN(CCCCC1OC(=O)c2cc(OC)c(OC)cc21)Cc1ccccc1 (centres undefined) | 0.23 µMequiv/µM | 23.1% | 15.6% | 5.51% | 580 nM | 7.1% | –
19 | CCN(CCC/C=C1/OC(=O)c2cc(OC)c(OC)cc21)Cc1ccc(N(C)C)cc1 | 2.89 µMequiv/µM | 14.1% | 21.7% | 17% | 13800 nM | 12.7% | –
20 | CCN(CC)CCC/C=C1/OC(=O)c2cc(OC)c(OC)cc21 | 0.22 µMequiv/µM | 4.19% | 15.1% | 19.7% | 6260 nM | 5.77% | –
21 | COc1ccccc1CN(C)CCCCC1OC(=O)c2cc(OC)c(OC)cc21 (centres undefined) | 0.27 µMequiv/µM | 21.7% | 14.4% | 5.7% | 490 nM | 0.25% | –
22 | CCN(CCC/C=C1\OC(=O)c2cc(OC)c(OC)cc21)Cc1ccc(N(C)C)cc1 | 2.75 µMequiv/µM | 13.6% | 22% | 8.86% | 23400 nM | 12.9% | –
23 | CCN(CC)CCCCC1OC(=O)c2cc(OC)c(OC)cc21 (centres undefined) | 0.31 µMequiv/µM | 5.1% | 15% | 21.5% | 14700 nM | 2.45% | –
24 | CCN(CCC/C=C1\OC(=O)c2cc(OC)c(OC)cc21)Cc1ccccc1N(C)C | 0.78 µMequiv/µM | 40.5% | 15.4% | 9.9% | 210 nM | 29.1% | –
25 | CCN(CCCCCCC1OC(=O)c2cc(OC)c(OC)cc21)Cc1ccccc1N(C)C (centres undefined) | 0.6 µMequiv/µM | 40.5% | 7.66% | 13.4% | 1240 nM | 14.3% | –
26 | CCN(CCC/C=C1/OC(=O)c2cc(OC)c(OC)cc21)Cc1ccccc1OC | 0.53 µMequiv/µM | 19.1% | 19% | 4.8% | 800 nM | 27.1% | –
27 | CCN(CCCCC/C=C1/OC(=O)c2cc(OC)c(OC)cc21)Cc1ccccc1N(C)C | 1.2 µMequiv/µM | 35.2% | 13% | 7.3% | 890 nM | 28% | –
